ChEMBL document CHEMBL5104202, “Structure-Uptake Relationship Studies of Oxazolidinones in Gram-Negative ESKAPE Pathogens” (J Med Chem, 2022)
Converted amounts (≈) assume the structure as drawn.

Legend:
[1] = tested on: Acinetobacter baumannii; assay: Antibacterial activity against multidrug resistant Acinetobacter baumannii Ab5075 assessed as inhibition of bacterial growth incubated for 24 hrs in M9-MOPS medium by twofold serial dilution method; format: functional
[2] = tested on: Acinetobacter baumannii; assay: Antibacterial activity against efflux pump lacking/recombinant OM pore producing Acinetobacter baumannii incubated for 24 hrs by twofold serial dilution method; format: functional
How it was run: (§1)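 MICs by twofold serial dilution in 96-well plates from 10 mM DMSO stocks. Cultures grown in the indicated media; for E. coli, A. baumannii and P. aeruginosa, inducers were 0.1% arabinose, 1% arabinose and 0.1 mM IPTG respectively.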

[3] = tested on: Klebsiella pneumoniae; assay: Antibacterial activity against multidrug resistant Klebsiella pneumoniae ATCC13883 assessed as inhibition of bacterial growth incubated for 24 hrs in MHI medium by twofold serial dilution method; format: functional
[4] = tested on: Pseudomonas aeruginosa; assay: Antibacterial activity against wild type Pseudomonas aeruginosa assessed as inhibition of bacterial growth; format: functional, organism-based
[5] = tested on: Escherichia coli; assay: Antibacterial activity against Escherichia coli SQ110 DTC C2610A incubated for 24 hrs by twofold serial dilution method; format: functional
How it was run: (§2)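 E. coli SQDTC (TolC-deficient, single rRNA operon) carrying LZD-resistant 23S rRNA substitutions. Compounds come from 10 mM DMSO stocks and are twofold serially diluted in 96-well plates.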

[6] = tested on: Klebsiella pneumoniae; assay: Antibacterial activity against multidrug resistant Klebsiella pneumoniae ATCC13883 assessed as inhibition of bacterial growth incubated for 24 hrs in M9-MOPS medium by twofold serial dilution method; format: functional
[7] = tested on: Pseudomonas aeruginosa; assay: Antibacterial activity against multidrug resistant Pseudomonas aeruginosa BAA 2109 assessed as inhibition of bacterial growth incubated for 24 hrs in […] medium by twofold serial dilution method; format: functional
[8] = tested on: Escherichia coli; assay: Antibacterial activity against efflux pump lacking/recombinant OM pore producing Escherichia coli assessed as inhibition of bacterial growth; format: functional, organism-based
[9] = tested on: Acinetobacter baumannii; assay: Antibacterial activity against multidrug resistant Acinetobacter baumannii AYE assessed as inhibition of bacterial growth incubated for 24 hrs in MHI medium by twofold serial dilution method; format: functional
[10] = tested on: Pseudomonas aeruginosa; assay: Antibacterial activity against multidrug resistant Pseudomonas aeruginosa BAA 2108 assessed as inhibition of bacterial growth incubated for 24 hrs in MHI medium by twofold serial dilution method; format: functional
[11] = tested on: Pseudomonas aeruginosa; assay: Antibacterial activity against multidrug resistant Pseudomonas aeruginosa BAA 2109 assessed as inhibition of bacterial growth incubated for 24 hrs in MHI medium by twofold serial dilution method; format: functional
[12] = tested on: Escherichia coli; assay: Antibacterial activity against Escherichia coli SQ110 DTC incubated for 24 hrs by twofold serial dilution method; format: functional; how it was run: as §1
[13] = tested on: Escherichia coli; assay: Antibacterial activity against Escherichia coli SQ110 DTC G2032A incubated for 24 hrs by twofold serial dilution method; format: functional; how it was run: as §2
[14] = tested on: Pseudomonas aeruginosa; assay: Antibacterial activity against recombinant OM pore producing Pseudomonas aeruginosa assessed as inhibition of bacterial growth; format: functional, organism-based
[15] = tested on: Klebsiella aerogenes; assay: Antibacterial activity against multidrug resistant Klebsiella aerogenes ATCC13048 assessed as inhibition of bacterial growth incubated for 24 hrs in M9-MOPS medium by twofold serial dilution method; format: functional
[16] = tested on: Escherichia coli; assay: Antibacterial activity against efflux pump lacking Escherichia coli assessed as inhibition of bacterial growth; format: functional, organism-based
[17] = tested on: Acinetobacter baumannii; assay: Antibacterial activity against efflux pump lacking/recombinant OM pore producing Acinetobacter baumannii assessed as inhibition of bacterial growth; format: functional, organism-based
[18] = tested on: Pseudomonas aeruginosa; assay: Antibacterial activity against efflux pump lacking/recombinant OM pore producing Pseudomonas aeruginosa incubated for 24 hrs by twofold serial dilution method; format: functional; how it was run: as §1
[19] = tested on: Acinetobacter baumannii; assay: Antibacterial activity against efflux pump lacking Acinetobacter baumannii assessed as inhibition of bacterial growth; format: functional, organism-based
[20] = tested on: Klebsiella pneumoniae; assay: Antibacterial activity against multidrug resistant Klebsiella pneumoniae ATCC43816 assessed as inhibition of bacterial growth incubated for 24 hrs in M9-MOPS medium by twofold serial dilution method; format: functional
[21] = tested on: Klebsiella aerogenes; assay: Antibacterial activity against multidrug resistant Klebsiella […] assessed as inhibition of bacterial growth incubated for 24 hrs in MHI medium by twofold serial dilution method; format: functional
[22] = tested on: Pseudomonas aeruginosa; assay: Antibacterial activity against efflux pump lacking Pseudomonas aeruginosa assessed as inhibition of bacterial growth; format: functional, organism-based
[23] = tested on: Escherichia coli; assay: Antibacterial activity against recombinant OM pore producing Escherichia coli assessed as inhibition of bacterial growth; format: functional, organism-based
[24] = tested on: Acinetobacter baumannii; assay: Antibacterial activity against wild type Acinetobacter baumannii assessed as inhibition of bacterial growth; format: functional, organism-based
[25] = tested on: Pseudomonas aeruginosa; assay: Antibacterial activity against efflux pump lacking/recombinant OM pore producing Pseudomonas aeruginosa assessed as inhibition of bacterial growth; format: functional, organism-based
[26] = tested on: Acinetobacter baumannii; assay: Antibacterial activity against multidrug resistant Acinetobacter baumannii AYE assessed as inhibition of bacterial growth incubated for 24 hrs in M9-MOPS medium by twofold serial dilution method; format: functional
[27] = tested on: Escherichia coli; assay: Antibacterial activity against wild type Escherichia coli assessed as inhibition of bacterial growth; format: functional, organism-based
[28] = tested on: Pseudomonas aeruginosa; assay: Antibacterial activity against multidrug resistant Pseudomonas aeruginosa BAA 2108 assessed as inhibition of bacterial growth incubated for 24 hrs in M9-MOPS medium by twofold serial dilution method; format: functional
[29] = tested on: Escherichia coli; assay: Antibacterial activity against Escherichia coli SQ110 incubated for 24 hrs by twofold serial dilution method; format: functional; how it was run: as §1
[30] = tested on: Klebsiella pneumoniae; assay: Antibacterial activity against multidrug resistant Klebsiella pneumoniae ATCC43816 assessed as inhibition of bacterial growth incubated for 24 hrs in MHI medium by twofold serial dilution method; format: functional
[31] = tested on: Acinetobacter baumannii; assay: Antibacterial activity against multidrug resistant Acinetobacter baumannii Ab5075 assessed as inhibition of bacterial growth incubated for 24 hrs in MHI medium by twofold serial dilution method; format: functional
[32] = tested on: Acinetobacter baumannii; assay: Antibacterial activity against recombinant OM pore producing Acinetobacter baumannii assessed as inhibition of bacterial growth; format: functional, organism-based
[33] = tested on: Escherichia coli; assay: Antibacterial activity against efflux pump lacking/recombinant OM pore producing Escherichia coli incubated for 24 hrs by twofold serial dilution method; format: functional
How it was run: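 E. coli efflux-knockout/hyperporinated strain grown in M9 medium with 50 mM MOPS (pH 7.2) and 0.2% xylose. OM pore induced with 0.1% arabinose. Compounds come from 10 mM DMSO stocks and are twofold serially diluted in 96-well plates.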

[34] = tested on: Klebsiella pneumoniae; assay: Antibacterial activity against multidrug resistant Klebsiella pneumoniae ATCC43816 assessed as inhibition of bacterial growth incubated for 24 hrs in MHI medium by twofold serial dilution method; conditions: ATCC43816, 24 h
[35] = tested on: Staphylococcus aureus; assay: Antibacterial activity against Staphylococcus aureus ATCC 25923 incubated for 24 hrs by twofold serial dilution method; format: functional; how it was run: as §1
[36] = tested on: Pseudomonas aeruginosa; assay: Selectivity ratio of IC50 for OM pore producing Pseudomonas aeruginosa to IC50 for efflux pump lacking/OM pore producing Pseudomonas aeruginosa; format: functional
How it was run: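 Efflux impact ratio (P/PE) is the M9-MOPS growth IC50 in the pore-producing strain divided by that in the efflux-lacking/pore-producing strain.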

[37] = tested on: Pseudomonas aeruginosa; assay: Selectivity ratio of IC50 for efflux pump lacking Pseudomonas aeruginosa to IC50 for efflux pump lacking/OM pore producing Pseudomonas aeruginosa; format: functional
How it was run: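 OM impact ratio (E/PE) is the M9-MOPS growth IC50 in the efflux-lacking strain divided by that in the efflux-lacking/pore-producing strain.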

Row | SMILES | MIC [1] [µM] | MIC [2] [µM] | MIC [3] [µM] | IC50 [4] [µM] | MIC [5] [µM] | MIC [6] [µM] | MIC [7] [µM] | IC50 [8] [µM] | MIC [9] [µM] | MIC [10] [µM] | MIC [11] [µM] | MIC [12] [µM] | MIC [13] [µM] | IC50 [14] [µM] | MIC [15] [µM] | IC50 [16] [µM] | IC50 [17] [µM] | MIC [18] [µM] | IC50 [19] [µM] | MIC [20] [µM] | also measured
1 | NCc1ccc(-c2ccc(N3C[C@H](CO)OC3=O)cc2F)cc1O | > 200 | 25 | > 200 | 55.9 | 50 (≈ 16.6 µg/mL) | 50 (≈ 16.6 µg/mL) | > 200 | 10.3 | > 200 | > 200 | > 200 | 25 (≈ 8.31 µg/mL) | 100 (≈ 33.2 µg/mL) | 40.8 | 12.5 (≈ 4.15 µg/mL) | 10 | 15.4 | 6.25 | 15.4 | 100 (≈ 33.2 µg/mL) | MIC [21]: 200 µM (≈ 66.5 µg/mL); IC50 [22]: 2.2 µM; IC50 [23]: 23.3 µM; IC50 [24]: 37.6 µM; IC50 [25]: 0.2 µM; MIC [26]: > 200 µM; IC50 [27]: 66.1 µM; MIC [28]: > 200 µM; MIC [29]: > 100 µM; MIC [30]: > 200 µM; MIC [31]: > 200 µM; IC50 [32]: 37.6 µM; MIC [33]: 50 µM
2 | CC(=O)NC[C@H]1CN(c2ccc(N3CCOCC3)c(F)c2)C(=O)O1 [LINEZOLID] | ≥ 200 | 25 | > 200 | > 100 | 50 (≈ 16.9 µg/mL) | ≥ 200 | > 200 | 9.3 | > 200 | > 200 | > 200 | 25 (≈ 8.43 µg/mL) | > 100 | 19.8 | > 200 | 8.7 | 4 | 12.5 | 4.9 | > 200 | MIC [34]: > 200 µM; MIC [35]: 6.25 µM (≈ 2.11 µg/mL); Ratio IC50 [36]: 12; IC50 [22]: 24.7 µM; IC50 [23]: 18 µM; IC50 [24]: 33.4 µM; IC50 [25]: 1.7 µM; Ratio IC50 [37]: 15; MIC [26]: 200 µM (≈ 67.5 µg/mL); IC50 [27]: > 100 µM; MIC [28]: > 200 µM; MIC [29]: > 100 µM; MIC [30]: > 200 µM; MIC [31]: > 200 µM; IC50 [32]: 9.2 µM; MIC [33]: 25 µM
3 | O=C1O[C@@H](CO)CN1c1ccc(-c2cccnc2)c(F)c1 | 100 (≈ 28.8 µg/mL) | 12.5 | > 200 | > 100 | 25 (≈ 7.21 µg/mL) | 200 (≈ 57.7 µg/mL) | > 200 | 3.2 | > 200 | > 200 | > 200 | 12.5 (≈ 3.6 µg/mL) | 50 (≈ 14.4 µg/mL) | 75.3 | 200 (≈ 57.7 µg/mL) | 2.8 | 4.3 | 6.25 | 4.3 | > 200 | MIC [34]: > 200 µM; MIC [35]: 1.56 µM (≈ 0.45 µg/mL); IC50 [22]: 4.7 µM; IC50 [23]: 14.5 µM; IC50 [24]: 19 µM; IC50 [25]: 6 µM; MIC [26]: 100 µM (≈ 28.8 µg/mL); IC50 [27]: > 100 µM; MIC [28]: > 200 µM; MIC [29]: > 100 µM; MIC [30]: > 200 µM; MIC [31]: > 200 µM; IC50 [32]: 19 µM; MIC [33]: 25 µM
4 | O=C1O[C@@H](CO)CN1c1ccc(-c2ccncc2)c(F)c1 | 100 (≈ 28.8 µg/mL) | 6.25 | 200 (≈ 57.7 µg/mL) | 44.2 | 6.25 (≈ 1.8 µg/mL) | 100 (≈ 28.8 µg/mL) | > 200 | 1.3 | > 200 | ≥ 200 | > 200 | 6.25 (≈ 1.8 µg/mL) | 25 (≈ 7.21 µg/mL) | 48.2 | 200 (≈ 57.7 µg/mL) | 0.8 | 1.4 | 3.12 | 1.4 | 200 (≈ 57.7 µg/mL) | MIC [35]: 1.56 µM (≈ 0.45 µg/mL); MIC [21]: 200 µM (≈ 57.7 µg/mL); IC50 [22]: 8.1 µM; IC50 [23]: 5.6 µM; IC50 [24]: 16.5 µM; IC50 [25]: 2.9 µM; MIC [26]: 100 µM (≈ 28.8 µg/mL); IC50 [27]: 44.3 µM; MIC [28]: ≥ 200 µM; MIC [29]: > 100 µM; MIC [30]: > 200 µM; MIC [31]: > 200 µM; IC50 [32]: 16.5 µM; MIC [33]: 6.25 µM
